Columns and labels:
[1] = Selectivity index, ratio of CC50 for Swiss mouse peritoneal macrophages to IC50 for antileishmanial activity against amastigote form of Leishmania infantum MHOM/MA(BE)/67 infected in Swiss mouse peritoneal macrophages; type: toxicity; conditions: read-out: Ratio CC50/IC50
Summary of the method: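 Ratio of macrophage CC50 to L. infantum amastigote IC50, both taken from the same 5-day macrophage assay.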

[2] = Selectivity index, ratio of CC50 for human MRC-5 SV2 cells to IC50 for antitrypanosomal activity against nifurtimox-sensitive Trypanosoma cruzi Tulahuen CL2 infected in human MRC-5 SV2 cells; type: toxicity, cell-based; conditions: read-out: Ratio CC50/IC50
Summary of the method: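 Ratio of MRC-5SV2 CC50 (3-day resazurin assay) to IC50 against T. cruzi amastigotes in MRC-5SV2 cells (7-day CPRG assay).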

[3] = Cytotoxicity against Swiss mouse peritoneal macrophages assessed as cell detachment, lysis and granulation measured after 5 days by microscopic analysis; type: cell-based, Peritoneal macrophage; conditions: time 5 day
Summary of the method: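 Scored within the Leishmania macrophage assay over 5 days: detachment, lysis and granulation judged semi-quantitatively by microscopy across at least 500 cells. CC50 derived from % reduction in normal cells versus untreated wells.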

[4] = Cytotoxicity against human MRC-5 SV2 cells assessed as reduction in cell growth measured after 3 days by resazurin dye based fluorometric analysis; conditions: time 3 day
Leishmania infantum = experiment: Antileishmanial activity against amastigote form of Leishmania infantum MHOM/MA(BE)/67 infected in Swiss mouse peritoneal macrophages assessed as reduction in parasite growth treated at 2 hrs post-infection and measured after 5 days by Giemsa staining based microscopic analysis; type: functional, organism-based; conditions: MHOM/MA(BE)/67, Peritoneal macrophage
Summary of the method: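 Swiss mouse peritoneal macrophages, harvested after 2-day potato-starch stimulation, infected 48 h after plating; compounds added 2 h post-infection.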

Trypanosoma cruzi = experiment: Antitrypanosomal activity against nifurtimox-sensitive Trypanosoma cruzi Tulahuen CL2 infected in human MRC-5 SV2 cells assessed as inhibition of parasite growth measured after 7 days by spectrophotometric analysis; type: functional, organism-based; conditions: Tulahuen CL2, MRC-5 SV2, 168 h
[5] = tested on: Trypanosoma brucei rhodesiense; experiment: Antitrypanosomal activity against Trypanosoma brucei rhodesiense STIB900 measured after 6 hrs by alamar blue dye based fluorimetry analysis; type: functional, organism-based; conditions: STIB900, 6 h

Structure (SMILES)	selectivity ratio [1]	selectivity ratio [2]	CC50 at 120 h [3] [µM]	CC50 at 72 h [4] [µM]	IC50 (Leishmania infantum) [µM]	IC50 (Trypanosoma cruzi) [µM]	EC50 [5] [µM]
Nc1ncnc2c1c(-c1ccc(Cl)cc1)nn2[C@H]1C[C@H](O)[C@@H](CO)O1	1	> 22	≥ 32	> 64	≥ 32.5	2.49	
Nc1ncnc2c1c(I)nn2[C@@H]1O[C@H](CO)[C@@H](O)[C@H]1O	> 2	2	> 64	25.4	25.4	12.6	
Nc1ncnc2c1c(Cl)nn2[C@@H]1O[C@H](CO)[C@@H](O)[C@H]1O	> 1	> 22	> 64	> 64	> 64	2.89	
Nc1ncnc2c1c(-c1ccc(C(F)(F)F)cc1)nn2[C@@H]1O[C@H](CO)[C@@H](O)[C@H]1O	> 1	> 10	> 64	> 64	57	6.34	
N#Cc1nn([C@@H]2O[C@H](CO)[C@@H](O)[C@H]2O)c2ncnc(N)c12	> 8	36	> 64	34.6	8	0.95	
NC(=O)c1nn([C@@H]2O[C@H](CO)[C@@H](O)[C@H]2O)c2ncnc(N)c12	1	1	8	0.25	8.11	0.25	
Nc1ncnc2c1c(-c1ccc(Cl)cc1Cl)nn2[C@@H]1O[C@H](CO)[C@@H](O)[C@H]1O	> 1	> 11	> 64	> 64	52.8	6.06	
Cc1nn([C@@H]2O[C@H](CO)[C@@H](O)[C@H]2O)c2ncnc(N)c12	1	12	40	57.5	32.7	4.68	
C#Cc1nn([C@@H]2O[C@H](CO)[C@@H](O)[C@H]2O)c2ncnc(N)c12	1	20	≥ 8	≥ 46.5	10.4	2.78	
Nc1ncnc2c1c(C(F)F)nn2[C@@H]1O[C@H](CO)[C@@H](O)[C@H]1O	1	< 1	0.25	2.42	0.25	8.3	
CNc1nn([C@@H]2O[C@H](CO)[C@@H](O)[C@H]2O)c2ncnc(N)c12	> 1		> 64	> 64	50.8	> 64	
Nc1ncnc2c1ccn2[C@@H]1O[C@H](CO)C[C@H]1O							0.00052
Nc1ncnc2c1c(C(=O)Nc1ccccc1)nn2[C@@H]1O[C@H](CO)[C@@H](O)[C@H]1O	1		32	> 64	32.5	> 64	
Nc1ncnc2c1c(/C=C/c1ccccc1)nn2[C@@H]1O[C@H](CO)[C@@H](O)[C@H]1O	> 1	> 4	> 64	> 64	50.8	16.5	
Nc1ncnc2c1c(CCc1ccccc1)nn2[C@@H]1O[C@H](CO)[C@@H](O)[C@H]1O		> 1	> 64	> 64	> 64	52.3	
Nc1ncnc2c1c(-c1ccc([N+](=O)[O-])cc1)nn2[C@@H]1O[C@H](CO)[C@@H](O)[C@H]1O		> 6	> 64	> 64	> 64	10.3	
Cc1cc(Cl)ccc1-c1nn([C@@H]2O[C@H](CO)[C@@H](O)[C@H]2O)c2ncnc(N)c12		> 17	> 64	> 64	> 64	3.76	
Nc1ncnc2c1c(-c1ccccc1)nn2[C@@H]1O[C@H](CO)[C@@H](O)[C@H]1O		> 5	> 64	> 64	> 64	13.1	

Source: ChEMBL document CHEMBL4811241, “Revisiting Pyrazolo[3,4-d]pyrimidine Nucleosides as Anti-Trypanosoma cruzi and Antileishmanial Agents” (J Med Chem, 2021)
